The subject of data set [1] is Human betaherpesvirus 5. Put plainly: Antimicrobial activity against Human cytomegalovirus AD169 infected in compound pretreated HELF assessed as inhibition of viral replication measured after 6 days post-infection. The class given is functional, organism-based. The following applies: Human betaherpesvirus 5, AD169, HELF. The essentials: (§1)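 HELF pretreated with ODN 1 h before infection with HCMV AD169 (MOI 1); ODN kept in medium after 2 h adsorption at 37°C. At 6 days p.i., cells plus supernatants sonicated and titrated by plaque assay on HELF; plaques counted microscopically, expressed as PFU/ml (log10) or % of control. IC50/IC90 by linear regression; duplicate wells, three independent experiments, means ± SD.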

Data set [2] concerns Human betaherpesvirus 5. Put plainly: Antimicrobial activity against 0.1 uM compound pretreated Human cytomegalovirus AD169 infected in HELF assessed as reduction in viral titer 37 degC. Type of data set: functional, organism-based. The essentials:
(§2)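 HCMV AD169 (10^4 PFU) incubated with ODN at 0.1 μM at 4 or 37°C for various times; samples then diluted to bring ODN below an antivirally active level; residual infectivity titrated by plaque assay on HELF. Means ± SD of three independent experiments.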

The test system of data set [3] is Human betaherpesvirus 5. Put plainly: Antimicrobial activity against Human cytomegalovirus AD169 infected in HELF assessed as inhibition of viral replication at 0.1 uM measured after 6 days post-infection. The class given is functional, organism-based.
The test system of data set [4] is Human betaherpesvirus 5. Put plainly: Antimicrobial activity against Human cytomegalovirus AD169 infected in 0.1 uM compound pretreated HELF assessed as inhibition of viral replication measured after 6 days post-infection. The class given is functional, organism-based. In short, it runs like this: as §1
Data set [5] relates to Human alphaherpesvirus 1. Put plainly: Antimicrobial activity against Human herpesvirus 1 infected in compound pretreated HELF assessed as inhibition of viral replication at 1 uM. Type of data set: functional, organism-based. In short, it runs like this: (§3)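 HELF pretreated with ODN (0.1 or 1 μM) 1 h before infection with a clinical HSV-1 isolate at MOI 0.1; ODN kept in medium after 2 h adsorption. Harvest at 48 h p.i., sonication, plaque titration on Vero cells. Means ± SD of three independent experiments.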

Data set [6] has as its system Human betaherpesvirus 5. In words: Antimicrobial activity against Human cytomegalovirus AD169 infected in 1 uM compound pretreated HELF assessed as inhibition of viral replication measured after 6 days post-infection. The class given is functional, organism-based. In short, it runs like this:
as §1

The subject of data set [7] is Human betaherpesvirus 5. In words: Antimicrobial activity against 0.1 uM compound pretreated Human cytomegalovirus AD169 infected in HELF assessed as reduction in viral titer at 4 degC. The class given is functional, organism-based. The essentials:
as §2

Data set [8] in a line: Cytotoxicity against HELF assessed as cell viability after 6 days by MTT assay. Type of data set: cell-based. The following applies: human, HELF cells. In short, it runs like this:
(§4)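 HELF exposed to rising ODN concentrations (up to 10 μM) for 6 days; viable cells measured by MTT. CC50 taken as concentration that cuts viability to 50%.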
In general terms: Tetrazolium dyes change colour on reduction, which living cells bring about.

In data set [9] the test system is Human alphaherpesvirus 1. Put plainly: Antimicrobial activity against Human herpesvirus 1 infected in compound pretreated HELF assessed as inhibition of viral replication at 0.1 uM. The class given is functional, organism-based. The essentials:
as §3

The nature of data set [10]: Cytotoxicity against HELF assessed as cell viability by MTT assay after 6 days at <=10 uM. The class given is cell-based. The following applies: human, 144 h. The essentials:
as §4

For data set [11], the system named is Human betaherpesvirus 5. Put plainly: Antimicrobial activity against Human cytomegalovirus AD169 infected in HELF assessed as inhibition of viral replication at 1 uM measured after 6 days post-infection. The class given is functional, organism-based.

The text below walks through data of ChEMBL document CHEMBL1255259, “Phosphorothioate-modified oligodeoxynucleotides inhibit human cytomegalovirus replication by blocking virus entry” (Antimicrob Agents Chemother, 2008).

Activity calls are given as the source filed them. The rule behind the calls is not given here. Some results are limits rather than exact numbers.

As usually defined, the IC50 is the concentration that gives 50% inhibition. For orientation: IC90 means the concentration at which the effect reaches the 90% level. For orientation: CC50 means the concentration giving 50% cytotoxicity. Turning to `Cc1cn([C@H]2C[C@H](OP(O)(O)=S)[C@@H](COP(O)(=S)O[C@H]3C[C@H](n4cc(C)c(=O)[nH]c4=O)O[C@@H]3COP(O)(=S)O[C@H]3[C@@H](O)[C@H](n4cnc5c(=O)[nH]c(N)nc54)O[C@@H]3COP(O)(=S)O[C@H]3[C@@H](O)[C@H](n4ccc(N)nc4=O)O[C@@H]3COP(O)(=S)O[C@H]3[C@@H](O)[C@H](n4cnc5c(N)ncnc54)O[C@@H]3COP(O)(=S)O[C@H]3[C@@H](O)[C@H](n4cnc5c(=O)[nH]c(N)nc54)O[C@@H]3COP(O)(=S)O[C@H]3C[C@H](n4cc(C)c(=O)[nH]c4=O)O[C@@H]3COP(O)(=S)O[C@H]3[C@@H](O)[C@H](n4ccc(N)nc4=O)O[C@@H]3COP(O)(=S)O[C@H]3[C@@H](O)[C@H](n4ccc(N)nc4=O)O[C@@H]3COP(O)(=S)O[C@H]3C[C@H](n4cc(C)c(=O)[nH]c4=O)O[C@@H]3COP(O)(=S)O[C@H]3C[C@H](n4cc(C)c(=O)[nH]c4=O)O[C@@H]3COP(O)(=S)O[C@H]3[C@@H](O)[C@H](n4cnc5c(=O)[nH]c(N)nc54)O[C@@H]3COP(O)(=S)O[C@H]3[C@@H](O)[C@H](n4ccc(N)nc4=O)O[C@@H]3COP(O)(=S)O[C@H]3[C@@H](O)[C@H](n4cnc5c(N)ncnc54)O[C@@H]3COP(O)(=S)O[C@H]3[C@@H](O)[C@H](n4cnc5c(=O)[nH]c(N)nc54)O[C@@H]3COP(O)(=S)O[C@H]3C[C@H](n4cc(C)c(=O)[nH]c4=O)O[C@@H]3COP(O)(=S)O[C@H]3[C@@H](O)[C@H](n4cnc5c(N)ncnc54)O[C@@H]3COP(O)(=S)O[C@H]3[C@@H](O)[C@H](n4ccc(N)nc4=O)O[C@@H]3COP(O)(=S)O[C@H]3[C@@H](O)[C@H](n4ccc(N)nc4=O)O[C@@H]3COP(O)(=S)O[C@H]3C[C@H](n4cc(C)c(=O)[nH]c4=O)O[C@@H]3CO)O2)c(=O)[nH]c1=O` (stereo partly specified), the IC50 with Human betaherpesvirus 5 [1] came to 40 nM. The IC90 in the data set on Human betaherpesvirus 5 [1] worked out at 900 nM. The inhibition entry in the data set with Human betaherpesvirus 5 [2], in the data set with Human betaherpesvirus 5 [3], with Human alphaherpesvirus 1 [5], in the data set on Human betaherpesvirus 5 [7], in the data set with Human alphaherpesvirus 1 [9] and with Human betaherpesvirus 5 [11] was “inactive” each time. For the same compound, the inhibition result with Human betaherpesvirus 5 [4] and in the data set on Human betaherpesvirus 5 [6] was “Active” in each case. In addition, the CC50 at 144 h in data set [8] is over 10000 nM. In addition, the Activity result in [10] is given as “Non-toxic”.
Regarding `Cc1cn([C@H]2C[C@H](OP(O)(O)=S)[C@@H](COP(O)(=S)O[C@H]3C[C@H](n4cc(C)c(=O)[nH]c4=O)O[C@@H]3COP(O)(=S)O[C@H]3[C@@H](O)[C@H](n4cnc5c(=O)[nH]c(N)nc54)O[C@@H]3COP(O)(=S)O[C@H]3[C@@H](O)[C@H](n4ccc(N)nc4=O)O[C@@H]3COP(O)(=S)O[C@H]3C[C@H](n4cc(C)c(=O)[nH]c4=O)O[C@@H]3COP(O)(=S)O[C@H]3[C@@H](O)[C@H](n4cnc5c(=O)[nH]c(N)nc54)O[C@@H]3COP(O)(=S)O[C@H]3C[C@H](n4cc(C)c(=O)[nH]c4=O)O[C@@H]3COP(O)(=S)O[C@H]3C[C@H](n4cc(C)c(=O)[nH]c4=O)O[C@@H]3COP(O)(=S)O[C@H]3C[C@H](n4cc(C)c(=O)[nH]c4=O)O[C@@H]3COP(O)(=S)O[C@H]3C[C@H](n4cc(C)c(=O)[nH]c4=O)O[C@@H]3COP(O)(=S)O[C@H]3[C@@H](O)[C@H](n4cnc5c(=O)[nH]c(N)nc54)O[C@@H]3COP(O)(=S)O[C@H]3[C@@H](O)[C@H](n4ccc(N)nc4=O)O[C@@H]3COP(O)(=S)O[C@H]3C[C@H](n4cc(C)c(=O)[nH]c4=O)O[C@@H]3COP(O)(=S)O[C@H]3[C@@H](O)[C@H](n4cnc5c(=O)[nH]c(N)nc54)O[C@@H]3COP(O)(=S)O[C@H]3[C@@H](O)[C@H](n4ccc(N)nc4=O)O[C@@H]3COP(O)(=S)O[C@H]3C[C@H](n4cc(C)c(=O)[nH]c4=O)O[C@@H]3COP(O)(=S)O[C@H]3C[C@H](n4cc(C)c(=O)[nH]c4=O)O[C@@H]3COP(O)(=S)O[C@H]3C[C@H](n4cc(C)c(=O)[nH]c4=O)O[C@@H]3COP(O)(=S)O[C@H]3[C@@H](O)[C@H](n4cnc5c(=O)[nH]c(N)nc54)O[C@@H]3COP(O)(=S)O[C@H]3[C@@H](O)[C@H](n4ccc(N)nc4=O)O[C@@H]3COP(O)(=S)O[C@H]3C[C@H](n4cc(C)c(=O)[nH]c4=O)O[C@@H]3COP(O)(=S)O[C@H]3[C@@H](O)[C@H](n4cnc5c(=O)[nH]c(N)nc54)O[C@@H]3COP(O)(=S)O[C@H]3[C@@H](O)[C@H](n4ccc(N)nc4=O)O[C@@H]3COP(O)(=S)O[C@H]3C[C@H](n4cc(C)c(=O)[nH]c4=O)O[C@@H]3CO)O2)c(=O)[nH]c1=O` (stereo partly specified), in the data set on Human betaherpesvirus 5 [1], the IC50 was found to be 50 nM. The IC90 with Human betaherpesvirus 5 [1] was 800 nM. Moreover, the inhibition result in the data set with Human betaherpesvirus 5 [2], in the data set on Human betaherpesvirus 5 [3], in the data set on Human alphaherpesvirus 1 [5], in the data set on Human betaherpesvirus 5 [7], in the data set on Human alphaherpesvirus 1 [9] and in the data set with Human betaherpesvirus 5 [11] was “inactive” throughout. The inhibition entry in the data set on Human betaherpesvirus 5 [4] and in the data set with Human betaherpesvirus 5 [6] was “Active” each time. Besides, the CC50 at 144 h in [8] was over 10000 nM. Also, the Activity entry in data set [10] is recorded as “Non-toxic”.
Take `Cc1cn([C@H]2C[C@H](OP(O)(=S)OC[C@H]3O[C@@H](n4ccc(N)nc4=O)[C@H](O)[C@@H]3OP(O)(=S)OC[C@H]3O[C@@H](n4cnc5c(=O)[nH]c(N)nc54)[C@H](O)[C@@H]3OP(O)(=S)OC[C@H]3O[C@@H](n4cc(C)c(=O)[nH]c4=O)C[C@@H]3OP(O)(=S)OC[C@H]3O[C@@H](n4ccc(N)nc4=O)[C@H](O)[C@@H]3OP(O)(=S)OC[C@H]3O[C@@H](n4cnc5c(=O)[nH]c(N)nc54)[C@H](O)[C@@H]3OP(O)(=S)OC[C@H]3O[C@@H](n4cc(C)c(=O)[nH]c4=O)C[C@@H]3OP(O)(=S)OC[C@H]3O[C@@H](n4cc(C)c(=O)[nH]c4=O)C[C@@H]3OP(O)(=S)OC[C@H]3O[C@@H](n4cc(C)c(=O)[nH]c4=O)C[C@@H]3OP(O)(=S)OC[C@H]3O[C@@H](n4cc(C)c(=O)[nH]c4=O)C[C@@H]3OP(O)(=S)OC[C@H]3O[C@@H](n4cnc5c(=O)[nH]c(N)nc54)[C@H](O)[C@@H]3OP(O)(=S)OC[C@H]3O[C@@H](n4cc(C)c(=O)[nH]c4=O)C[C@@H]3OP(O)(=S)OC[C@H]3O[C@@H](n4ccc(N)nc4=O)[C@H](O)[C@@H]3OP(O)(=S)OC[C@H]3O[C@@H](n4cnc5c(=O)[nH]c(N)nc54)[C@H](O)[C@@H]3OP(O)(=S)OC[C@H]3O[C@@H](n4cc(C)c(=O)[nH]c4=O)C[C@@H]3OP(O)(=S)OC[C@H]3O[C@@H](n4cc(C)c(=O)[nH]c4=O)C[C@@H]3OP(O)(=S)OC[C@H]3O[C@@H](n4cc(C)c(=O)[nH]c4=O)C[C@@H]3OP(O)(=S)OC[C@H]3O[C@@H](n4cc(C)c(=O)[nH]c4=O)C[C@@H]3OP(O)(=S)OC[C@H]3O[C@@H](n4cc(C)c(=O)[nH]c4=O)C[C@@H]3OP(O)(=S)OC[C@H]3O[C@@H](n4cc(C)c(=O)[nH]c4=O)C[C@@H]3OP(O)(=S)OC[C@H]3O[C@@H](n4cc(C)c(=O)[nH]c4=O)C[C@@H]3OP(O)(=S)OC[C@H]3O[C@@H](n4ccc(N)nc4=O)[C@H](O)[C@@H]3OP(O)(=S)OC[C@H]3O[C@@H](n4cnc5c(=O)[nH]c(N)nc54)[C@H](O)[C@@H]3OP(O)(=S)OC[C@H]3O[C@@H](n4cnc5c(N)ncnc54)[C@H](O)[C@@H]3OP(O)(O)=S)[C@@H](CO)O2)c(=O)[nH]c1=O` (stereo partly specified): the IC50 in the data set with Human betaherpesvirus 5 [1] was 20 nM. Further, the IC90 in the data set with Human betaherpesvirus 5 [1] came to 100 nM. In addition, the inhibition entry with Human betaherpesvirus 5 [2], in the data set on Human betaherpesvirus 5 [3], in the data set on Human alphaherpesvirus 1 [5], in the data set with Human betaherpesvirus 5 [7], with Human alphaherpesvirus 1 [9] and with Human betaherpesvirus 5 [11] was “inactive” each time. The inhibition entry in the data set with Human betaherpesvirus 5 [4] and in the data set with Human betaherpesvirus 5 [6] was “Active” throughout. In data set [8], the CC50 at 144 h was over 10000 nM. In [10], the Activity result was “Non-toxic”.
